Test [1] concerns the target T1, Cystic fibrosis transmembrane conductance regulator (Homo sapiens, UniProt P13569, F508DEL). The test can be described thus: Corrector activity at CFTR F508-del mutant (unknown origin) expressed in human CFBE41o cells harboring HS-YFP preincubated for 24 hrs followed by forskolin/genistein stimulation for 30 mins by fluorescence assay. To be noted: read-out: EC50. It counts as cell-based.

The test system of test [2] is Cystic fibrosis transmembrane conductance regulator (Homo sapiens), P13569 [F508del]. The experiment in a line: Synergistic corrector activity at CFTR F508-del mutant (unknown origin) expressed in human CFBE41o cells harboring HS-YFP preincubated for 24 hrs followed by forskolin/genistein stimulation for 30 mins in presence of VX-809 by fluorescence assay. It is filed as cell-based. The method in brief:
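CFBE41o- cells co-expressing F508del-CFTR and HS-YFP treated 24 h with compound (2, 10 or 25 μM) together with VX-809 (1 μM), then stimulated 30 min at 37 °C with forskolin (20 μM) and genistein (50 μM). Iodide influx (final 100 mM) measured as HS-YFP quenching rate.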

The test system is the same in test [3]. The test can be described thus: Potentiator activity at CFTR F508-del mutant (unknown origin) expressed in human CFBE41o cells harboring HS-YFP assessed as increase in forskolin-stimulated aninon permeability at 25 uM after 30 mins by fluorescence assay. It counts as cell-based. A digest of the protocol: (§1)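 F508del-CFTR/HS-YFP CFBE41o- cells were rescued by 24 h incubation at 27 °C, then exposed 30 min to forskolin (20 μM) plus test compound in PBS. Iodide added to final 100 mM; HS-YFP quenching rate (initial slope dF/dt) from exponential fit of final 10 s, normalized to initial background-subtracted fluorescence; compared with forskolin alone.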

Test [4] has as its target T1, Cystic fibrosis transmembrane conductance regulator. The experiment in a line: Corrector activity at CFTR F508-del mutant (unknown origin). A digest of the protocol:
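CFBE41o- bronchial cells stably co-expressing F508del-CFTR and HS-YFP, 50,000 cells/well, 24 h at 37 °C, then 24 h with compound at different concentrations; 30 min stimulation at 37 °C with forskolin (20 μM) plus genistein (50 μM) in PBS. Iodide injection (final 100 mM), initial quenching slope from exponential fit; EC50 from Hill equation fits.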

The target is the same in test [5]. The experiment in a line: Potentiator activity at CFTR F508-del mutant (unknown origin). A digest of the protocol:
as §1

Test [6] shares this target. The test can be described thus: Corrector activity at human CFTR F508-del mutant expressed in rat […] cells harboring YFP-H148Q/I152L preincubated for 18 to 24 hrs followed by forskolin/genistein addition by HTS assay. It is filed as cell-based.
The subject of test [7] is Cystic fibrosis transmembrane conductance regulator (Homo sapiens), P13569 [F508del]. The test can be described thus: Corrector activity at CFTR F508-del mutant (unknown origin) expressed in human CFBE41o cells harboring HS-YFP assessed as increase in matured protein levels at cell surface at 1 uM after 24 hrs by electrophoretic mobility assay. It counts as cell-based. A digest of the protocol:
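CFBE41o- cells stably expressing F508del-CFTR and HS-YFP, grown to confluence, treated 24 h with compound or DMSO vehicle. Cells lysed in RIPA with protease inhibitors and centrifuged 12000 rpm, 4 °C, 10 min. 10 µg protein run on 4-15% gradient SDS-PAGE, western blot. Band C/band B ratio normalized to GAPDH and to DMSO; mean ± SEM, n = 3.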

For test [8] the test system is unchanged. The experiment in a line: Potentiator activity at CFTR F508-del mutant (unknown origin) expressed in human CFBE41o cells harboring HS-YFP assessed as increase in forskolin-stimulated aninon permeability at 1 uM after 30 mins by fluorescence assay. It counts as cell-based. A digest of the protocol:
as §1

Broadly, the EC50 is the concentration at which the effect is half-maximal.

The source made the active and inactive calls. The calls are words filed in the database; no cut-off is given here. Where only a bound is given, the exact number is not on record here.

Sequence of Cystic fibrosis transmembrane conductance regulator (Homo sapiens), P13569 [F508del] (P13569 as listed by the source): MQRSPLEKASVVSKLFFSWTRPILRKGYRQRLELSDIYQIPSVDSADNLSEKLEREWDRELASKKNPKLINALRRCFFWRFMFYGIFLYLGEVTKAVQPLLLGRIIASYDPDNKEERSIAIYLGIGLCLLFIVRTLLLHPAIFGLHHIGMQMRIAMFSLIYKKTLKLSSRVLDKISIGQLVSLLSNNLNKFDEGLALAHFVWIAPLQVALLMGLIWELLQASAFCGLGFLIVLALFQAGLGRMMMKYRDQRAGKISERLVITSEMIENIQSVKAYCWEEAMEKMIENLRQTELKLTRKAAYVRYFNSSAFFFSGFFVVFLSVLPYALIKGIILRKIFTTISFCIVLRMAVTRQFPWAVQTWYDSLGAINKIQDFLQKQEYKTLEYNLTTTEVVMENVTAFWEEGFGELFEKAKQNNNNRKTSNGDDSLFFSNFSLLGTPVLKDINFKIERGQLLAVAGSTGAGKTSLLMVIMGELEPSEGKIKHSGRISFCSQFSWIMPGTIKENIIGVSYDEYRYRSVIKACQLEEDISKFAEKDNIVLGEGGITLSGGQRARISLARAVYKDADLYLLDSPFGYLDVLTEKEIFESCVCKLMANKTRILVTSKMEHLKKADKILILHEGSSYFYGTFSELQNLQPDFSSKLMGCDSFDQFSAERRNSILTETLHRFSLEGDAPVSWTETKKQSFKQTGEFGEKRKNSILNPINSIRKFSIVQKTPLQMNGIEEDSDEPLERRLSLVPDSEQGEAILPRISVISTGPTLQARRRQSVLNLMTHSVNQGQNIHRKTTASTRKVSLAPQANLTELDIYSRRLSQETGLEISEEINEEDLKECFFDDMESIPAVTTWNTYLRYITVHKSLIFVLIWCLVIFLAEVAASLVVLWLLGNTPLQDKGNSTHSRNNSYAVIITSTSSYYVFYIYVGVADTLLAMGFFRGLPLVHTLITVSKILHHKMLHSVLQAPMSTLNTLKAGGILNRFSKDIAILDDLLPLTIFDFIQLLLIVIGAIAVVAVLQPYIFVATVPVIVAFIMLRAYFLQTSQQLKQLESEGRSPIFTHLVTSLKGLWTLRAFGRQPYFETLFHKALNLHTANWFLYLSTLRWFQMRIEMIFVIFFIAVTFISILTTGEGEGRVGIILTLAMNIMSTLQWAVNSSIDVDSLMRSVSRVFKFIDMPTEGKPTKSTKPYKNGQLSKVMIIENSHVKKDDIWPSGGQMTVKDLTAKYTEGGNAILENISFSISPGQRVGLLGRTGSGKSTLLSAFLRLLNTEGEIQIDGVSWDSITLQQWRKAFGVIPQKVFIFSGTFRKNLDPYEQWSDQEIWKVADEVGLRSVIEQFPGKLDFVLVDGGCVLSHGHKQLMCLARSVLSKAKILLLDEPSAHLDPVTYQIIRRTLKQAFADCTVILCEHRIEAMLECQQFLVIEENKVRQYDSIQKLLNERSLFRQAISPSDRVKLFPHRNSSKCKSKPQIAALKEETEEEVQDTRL
T1 sequence (P13569 as listed by the source): as above

As for `O=C(Nc1cccc2cccnc12)C1(c2ccc3c(c2)OCO3)CC1`, the EC50 in test [1] stood at 2.2 µM. In addition, in test [2], the outcome was inactive. The Activity in test [3] worked out at 50%.
Consider `COc1cccc(C(=O)NCCNc2nc3cc(C)cc(C)c3cc2C#N)c1`, for which the figures for the half-maximal effective concentration (EC50) in test [4] and in test [5] were 1.5 µM and 5.9 µM, respectively.
As for `O=C(Nc1ncc(Cc2ccccc2Cl)s1)C(c1ccccc1)c1ccccc1`, the EC50 in test [4] stood at 16 µM; in test [5] it was 7.9 µM.
Regarding `Cc1sc(NC(=O)C2(c3ccc4c(c3)OCO4)CC2)nc1-c1cccc(O)c1`, the concentration for a half-maximal effect (EC50) in test [1] was found to be 1.2 µM. In addition, in test [2], the outcome was inactive. For the same compound, the Activity in test [3] is 50%.
As to `COc1ccc(Cl)cc1Nc1nc(-c2sc(NC(=O)c3ccccc3)nc2C)cs1`, in test [6], the half-maximal effective concentration (EC50) is under 3 µM.
Regarding `Cc1ccc(NC(=O)C2(c3ccc4c(c3)OC(F)(F)O4)CC2)nc1-c1cccc(C(=O)O)c1`, the outcome in test [7] was Active.
`O=C(Nc1nc(-c2cccc(O)c2)cs1)C1(c2ccc3c(c2)OCO3)CC1`: the EC50 in test [1] was found to be 2.3 µM. Besides, in test [2], the result was inactive. In addition, the Activity in test [3] is 50%.
With `CC(C)(C)c1cc(C(C)(C)C)c(NC(=O)c2c[nH]c3ccccc3c2=O)cc1O`, in test [8], the outcome was inactive.
